Experimental findings from ChEMBL document CHEMBL1949545, “Synthesis and evaluation of malonate-based inhibitors of phosphosugar-metabolizing enzymes: class II fructose-1,6-bis-phosphate aldolases, type I phosphomannose isomerase, and phosphoglucose isomerase” (Bioorg Med Chem, 2012) are described below.

Activity calls are given as the source filed them. The calls are words filed in the database; no cut-off is given here. Bounds are passed on as bounds.

The target in assay [1] is T1, Fructose-bisphosphate aldolase A (Oryctolagus cuniculus, UniProt P00883).
T1 sequence (P00883 whole entry): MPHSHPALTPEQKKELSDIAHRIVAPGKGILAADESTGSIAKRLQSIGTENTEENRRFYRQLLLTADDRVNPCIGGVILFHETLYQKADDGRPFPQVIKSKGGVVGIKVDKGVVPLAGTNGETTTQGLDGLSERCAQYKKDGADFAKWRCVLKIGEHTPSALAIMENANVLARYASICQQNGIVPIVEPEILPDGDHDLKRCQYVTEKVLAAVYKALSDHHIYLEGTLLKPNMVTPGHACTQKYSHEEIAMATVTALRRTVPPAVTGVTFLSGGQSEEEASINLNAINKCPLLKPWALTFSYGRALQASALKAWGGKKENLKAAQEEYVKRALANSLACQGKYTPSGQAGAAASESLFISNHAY
Put plainly: Inhibition of rabbit muscle FBA-1.

Assay [2] in a line: Inhibition of Candida albicans FBA-2.
A short description of assay [3]: Inhibition of Helicobacter pylori FBA-2.
Assay [4] can be described thus: Inhibition of Mycobacterium tuberculosis FBA-2.
Assay [5] is described as follows: Inhibition of Yersinia pestis FBA-2.
The test system of assay [6] is Mycobacterium tuberculosis. Nature of the assay: Antimicrobial activity against Mycobacterium tuberculosis at 1 mM. The class given is functional, organism-based.
For assay [7], the system named is Yersinia pestis. Nature of the assay: Antimicrobial activity against Yersinia pestis at 1 mM. The class given is functional, organism-based.
For assay [8], the system named is Candida albicans. Nature of the assay: Antimicrobial activity against Candida albicans at 1 mM. In kind it is functional, organism-based. The essentials: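 Growth inhibition was tested in cultivated microbial cultures at concentrations up to 1 mM.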
A short description of assay [9]: Inhibition of yeast PGI. More on the design: species or system Saccharomyces cerevisiae.
Assay [10] can be described thus: Inhibition of Escherichia coli PMI.

`O=C(CO)N(O)CCCCOP(=O)(O)O`: the inhibitory constant (Ki) is greater than 1000 µM in assay [1]; 0.76 µM in [2]; 1.2 µM in assay [3]; 0.175 µM in assay [4]; 0.08 µM in assay [5].

As for `O=C(O)C(CCCCN(O)C(=O)COP(=O)(O)O)C(=O)O`, the inhibition constant (Ki) amounted to 257 µM in assay [1]; 0.05 µM in assay [2]; 0.04 µM in [3]; 0.004 µM in assay [4]; 0.008 µM in assay [5]. Also, the result in assay [6], in assay [7] and in assay [8] was inactive.

Consider `O=C(NO)[C@@H](O)[C@H](O)[C@H](O)CO`, for which the values for the concentration for half-maximal inhibition (IC50) in [9] and in assay [10] were 5540 µM and 10000 µM, respectively.

With `O=C(O)C(CC(=O)N(O)CCCCOP(=O)(O)O)C(=O)O`, the inhibition constant Ki in assay [1] was 500 µM; in assay [2], 2300 µM; in [3], 250 µM; in [4], 500 µM; in [5], 1500 µM. Also, the outcome in [6], in [7] and in [8] was inactive.

As to `NO.O=C(O)C(C[C@@H](O)[C@@H](O)[C@H](O)C(=O)NO)C(=O)O`, the IC50 in assay [9] came to 2290 µM. The inhibition constant Ki in assay [10] was determined as 162 µM.

As for `O=C(COP(=O)(O)O)N(O)CCCCOP(=O)(O)O`, the result in [6], in assay [7] and in assay [8] was inactive.

For the compound `O=C(NO)[C@@H](O)[C@H](O)[C@H](O)COP(=O)(O)O`, the inhibition constant (Ki) in [9] came to 0.23 µM; in assay [10] it was 0.08 µM.
